Data on ten compounds can be found in ChEMBL document CHEMBL4680073, “Total Synthesis of Laspartomycin C and Characterization of Its Antibacterial Mechanism of Action” (J Med Chem, 2016).

For test [1], the system named is Staphylococcus simulans. Put plainly: Antibacterial activity against Staphylococcus simulans 22 assessed as inhibition of bacterial growth incubated for 16 hrs in presence of lipid I by broth microdilution assay. Type of test: functional, organism-based. In a few lines: (§1)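 The antibiotic was pre-incubated with the cell wall precursor (e.g. UDP-GlcNAc, C55-PP, C55-P) before being given to the bacteria, with vancomycin as positive control.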
(Broth dilution looks for growth in wells or tubes with falling amounts of substance.)

For test [2], the system named is Staphylococcus simulans. The test is described as follows: Antibacterial activity against Staphylococcus simulans 22 assessed as inhibition of bacterial growth incubated for 16 hrs in presence of lipid II by broth microdilution assay. Type of test: functional, organism-based. In a few lines: as §1
Test [3] concerns Staphylococcus simulans. The test is described as follows: Antibacterial activity against Staphylococcus simulans 22 assessed as inhibition of bacterial growth incubated for 16 hrs in presence of UDP-MurNAc-pp by broth microdilution assay. Type of test: functional, organism-based. In a few lines: as §1
The test system of test [4] is Staphylococcus simulans. The test is described as follows: Antibacterial activity against Staphylococcus simulans 22 assessed as inhibition of bacterial growth incubated for 16 hrs in presence of UDP-GlcNAc by broth microdilution assay. Type of test: functional, organism-based. The method, boiled down: as §1
The subject of test [5] is Staphylococcus simulans. The test is described as follows: Antibacterial activity against Staphylococcus simulans 22 assessed as inhibition of bacterial growth incubated for 16 hrs in presence of C55-P by broth microdilution assay. Type of test: functional, organism-based. The method, boiled down:
as §1

For test [6], the system named is Staphylococcus simulans. Put plainly: Antibacterial activity against Staphylococcus simulans 22 assessed as inhibition of bacterial growth incubated for 16 hrs in presence of C55-PP by broth microdilution assay. Type of test: functional, organism-based. The method, boiled down:
as §1

Test [7] relates to Staphylococcus simulans. Put plainly: Antibacterial activity against Staphylococcus simulans 22 assessed as inhibition of bacterial growth incubated for 16 hrs in presence of C15-PP by broth microdilution assay. Type of test: functional, organism-based. The method, boiled down:
as §1

The test system of test [8] is Staphylococcus simulans. The test is described as follows: Antibacterial activity against Staphylococcus simulans 22 assessed as inhibition of bacterial growth incubated for 16 hrs in presence of C15-P by broth microdilution assay. Type of test: functional, organism-based. The method, boiled down:
as §1

The subject of test [9] is Staphylococcus aureus. The test is described as follows: Antibacterial activity against Staphylococcus aureus ATCC 29213 assessed as inhibition of bacterial growth incubated for 16 hrs by broth microdilution assay. Type of test: functional. The method, boiled down: (§2)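 MICs were read in µg/mL against indicator strains S. aureus 29213 and S. simulans 22. The growth medium was supplemented with Ca2+ at 5.0 or 10 mM.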

The test system of test [10] is Staphylococcus aureus. Put plainly: Antibacterial activity against Staphylococcus aureus ATCC 29213 assessed as inhibition of bacterial growth incubated for 16 hrs in presence of 10 mM Ca2+ by broth microdilution assay. Type of test: functional. The method, boiled down:
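MIC, read in µg/mL, was determined in growth medium supplemented with Ca2+ at a final 10 mM. The same strain was also tested at 5 mM Ca2+ to check how calcium level affects the MIC.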

Test [11] concerns Staphylococcus simulans. Put plainly: Antibacterial activity against Staphylococcus simulans 22 assessed as inhibition of bacterial growth incubated for 16 hrs in presence of 5 mM Ca2+ by broth microdilution assay. Type of test: functional. The method, boiled down:
as §2

Test [12] deals with Staphylococcus simulans. Put plainly: Antibacterial activity against Staphylococcus simulans 22 assessed as inhibition of bacterial growth incubated for 16 hrs in presence of 10 mM Ca2+ by broth microdilution assay. Type of test: functional. In a few lines: as §2
Test [13] in a line: Binding affinity to calcium at 60 uM in pH 7.4 buffer by CD spectroscopy.
Test [14] deals with Staphylococcus aureus. The test is described as follows: Induction of UDP-MurNAc-pentapeptide accumulation in Staphylococcus aureus ATCC 29213 at 10 times MIC incubated for 60 mins by HPLC analysis. Type of test: functional.
Test [15] in a line: Binding affinity to undecaprenyl phosphate (C55-P) at 0.5 to 2 equiv in Ca2+-containing buffer incubated for 2 hrs by TLC-based binding assay. The settings on record: dose 0.5-2 equiv.
A short description of test [16]: Binding affinity to lipid II at 0.5 to 2 equiv in Ca2+-containing buffer incubated for 2 hrs by TLC-based binding assay. To be noted: dose 0.5-2 equiv.
A short description of test [17]: Binding affinity to undecaprenyl phosphate (C55-P) assessed as reduction in lipid II synthesis at 0.5 to 2 equiv in presence of UDP-GlcNAc, UDPMurNAc-pentapeptide and Micrococcus flavus membrane vesicles and measured after 2 hrs by TLC analysis. To be noted: dose 0.5-2 equiv. The method, boiled down: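 C55-P was pre-treated with the antibiotic over a range of concentrations. UDP-GlcNAc, UDP-MurNAc-pentapeptide and M. flavus membrane vesicles containing MraY and MurG were then added, and lipid II formation was monitored.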

≈ marks a conversion by molar mass, not a printed value. Calls of active or inactive are those of the source.

In the case of `CCCCCCCCCC(=O)N[C@@H](Cc1c[nH]c2ccccc12)C(=O)N[C@H](CC(N)=O)C(=O)N[C@@H](CC(=O)O)C(=O)N[C@H]1CNC(=O)[C@H]2CCCN2C(=O)[C@H]([C@@H](C)CC)NC(=O)[C@@H]([C@@H](C)O)NC(=O)CNC(=O)[C@H](CC(=O)O)NC(=O)[C@@H](C)NC(=O)[C@H](CC(=O)O)NC(=O)CNC(=O)CNC1=O`, the result in test [1], in test [2], in [3], in [4], in [5] and in [6] was Active. Further, the outcome in [7] and in test [8] was Active.
For the compound `CCCCCCCCCC(=O)N[C@@H](Cc1c[nH]c2ccccc12)C(=O)N[C@H](CC(N)=O)C(=O)N[C@@H](CC(=O)O)C(=O)N[C@H]1CNC(=O)[C@@H](Cc2c[nH]c3ccccc23)NC(=O)[C@H](CCC(=O)O)NC(=O)[C@@H](CO)NC(=O)CNC(=O)[C@H](CC(=O)O)NC(=O)[C@@H](C)NC(=O)[C@H](CC(=O)O)NC(=O)[C@H](CCCN)NC(=O)CNC1=O`, the result in test [1], in test [2], in [3], in [4], in test [5] and in [6] was Active. The result in [7] and in test [8] was Active.
Take `CCCCCCCCCC(=O)N[C@@H](Cc1c[nH]c2ccccc12)C(=O)N[C@H](CC(N)=O)C(=O)N[C@@H](CC(=O)O)C(=O)N[C@@H]1C(=O)NCC(=O)N[C@@H](CCCN)C(=O)N[C@@H](CC(=O)O)C(=O)N[C@H](C)C(=O)N[C@@H](CC(=O)O)C(=O)NCC(=O)N[C@H](CO)C(=O)N[C@@H]([C@@H](C)CC(=O)O)C(=O)N[C@@H](CC(=O)c2ccccc2N)C(=O)O[C@@H]1C`: the MIC (in general, the smallest concentration in the dilution series that meets the test's criterion for growth inhibition) in test [9] was 0.25 µg/mL (≈ 0.154 µM); in [10], 0.125 µg/mL; in test [11], 0.031 µg/mL; in test [12] it was no more than 0.031 µg/mL.
As for `CCCCCCCCCC(=O)N[C@@H](Cc1c[nH]c2ccccc12)C(=O)N[C@H](CC(N)=O)C(=O)N[C@@H](CC(=O)O)C(=O)N[C@H]1CNC(=O)[C@H]2CCCN2C(=O)[C@H]([C@@H](C)CC)NC(=O)[C@@H]([C@@H](C)O)NC(=O)CNC(=O)[C@H](CC(=O)O)NC(=O)[C@@H](C)NC(=O)[C@H](CC(=O)O)NC(=O)CNC(=O)[C@H]2CCCCN2C1=O`, the MIC entry in test [12] was “inactive”. Further, the result in [13], in [1], in [2], in test [3], in [4] and in [5] was Active. Besides, the result in [6], in test [7] and in [8] was Active.
For `CCCCCCCCCC(=O)N[C@@H](Cc1c[nH]c2ccccc12)C(=O)N[C@@H](CC(N)=O)C(=O)N[C@@H](CC(=O)O)C(=O)N[C@@H]1C(=O)NCC(=O)N[C@@H](CCCN)C(=O)N[C@H](CC(=O)O)C(=O)N[C@H](C)C(=O)N[C@@H](CC(=O)O)C(=O)NCC(=O)N[C@H](CO)C(=O)N[C@@H]([C@@H](C)CC(=O)O)C(=O)N[C@@H](CC(=O)c2ccccc2N)C(=O)O[C@@H]1C`, the outcome in test [14], in test [15], in test [16] and in test [17] was inactive. Besides, the result in test [1], in test [2], in test [3], in test [4], in [5] and in test [6] was Active. Moreover, the outcome in test [7] and in test [8] was Active.
For the compound `CN[C@H](CC(C)C)C(=O)N[C@H]1C(=O)N[C@@H](CC(N)=O)C(=O)N[C@H]2C(=O)N[C@H]3C(=O)N[C@H](C(=O)N[C@H](C(=O)O)c4cc(O)cc(O)c4-c4cc3ccc4O)[C@H](O)c3ccc(c(Cl)c3)Oc3cc2cc(c3O[C@@H]2O[C@H](CO)[C@@H](O)[C@H](O)[C@H]2O[C@H]2C[C@](C)(N)[C@H](O)[C@H](C)O2)Oc2ccc(cc2Cl)[C@H]1O`, the outcome in test [1], in test [2] and in [3] was inactive.
With `CCCCCCCCCC(=O)N[C@@H](Cc1c[nH]c2ccccc12)C(=O)N[C@H](CC(N)=O)C(=O)N[C@@H](CC(=O)O)C(=O)N[C@H]1CNC(=O)[C@H]2CCCN2C(=O)[C@H](CCC(=O)O)NC(=O)[C@@H](CO)NC(=O)CNC(=O)[C@H](CC(=O)O)NC(=O)[C@@H](C)NC(=O)[C@H](CC(=O)O)NC(=O)[C@H](CCCN)NC(=O)[C@H]2CCCCN2C1=O`, in test [12], the MIC entry was “inactive”. The result in test [13], in [1], in test [2], in test [3], in test [4] and in [5] was Active. Also, the outcome in [6], in test [7] and in test [8] was Active.
For the compound `CCCCCCCCCC(=O)N[C@@H](Cc1c[nH]c2ccccc12)C(=O)N[C@H](CC(N)=O)C(=O)N[C@@H](CC(=O)O)C(=O)N[C@H]1CNC(=O)[C@@H](Cc2c[nH]c3ccccc23)NC(=O)[C@H](CCC(=O)O)NC(=O)[C@@H](CO)NC(=O)CNC(=O)[C@H](CC(=O)O)NC(=O)[C@@H](C)NC(=O)[C@H](CC(=O)O)NC(=O)[C@H](CCCN)NC(=O)[C@H]2CCCCN2C1=O`, the outcome in [1], in test [2], in test [3], in test [4], in test [5] and in [6] was Active. In addition, the result in test [7] and in [8] was Active.
As for `CCCCCCCCCC(=O)N[C@@H](Cc1c[nH]c2ccccc12)C(=O)N[C@H](CC(N)=O)C(=O)N[C@@H](CC(=O)O)C(=O)N[C@H]1CNC(=O)[C@@H](CC(=O)c2ccccc2N)NC(=O)[C@H](CCC(=O)O)NC(=O)[C@@H](CO)NC(=O)CNC(=O)[C@H](CC(=O)O)NC(=O)[C@@H](C)NC(=O)[C@H](CC(=O)O)NC(=O)[C@H](CCCN)NC(=O)[C@H]2CCCCN2C1=O`, the outcome in test [1], in test [2], in [3], in test [4], in test [5] and in test [6] was Active. Moreover, the result in test [7] and in [8] was Active.
Take `CCCCCCCCCC(=O)N[C@@H](Cc1c[nH]c2ccccc12)C(=O)N[C@H](CC(N)=O)C(=O)N[C@@H](CC(=O)O)C(=O)N[C@H]1CNC(=O)[C@@H](CC(=O)c2ccccc2N)NC(=O)[C@H](CCC(=O)O)NC(=O)[C@@H](CO)NC(=O)CNC(=O)[C@H](CC(=O)O)NC(=O)[C@@H](C)NC(=O)[C@H](CC(=O)O)NC(=O)[C@H](CCCN)NC(=O)CNC1=O`: the result in test [1], in test [2], in [3], in test [4], in [5] and in test [6] was Active. For the same compound, the outcome in test [7] and in [8] was Active.
